# What was measured:
# Type in all cases: functional
# [1] = tested on: Staphylococcus aureus; experiment: In vitro antibacterial activity against methicillin resistant Staphylococcus aureus (MRSA) ATCC 33591
# [2] = tested on: Staphylococcus aureus; experiment: In vitro antibacterial activity against methicillin sensitive Staphylococcus aureus ATCC 25923
# Outline: (§1)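 MICs by NCCLS broth dilution guidelines, modified by adding 0.02% bovine serum albumin to the growth medium; purified, resynthesized compounds tested against the expanded bacterial panel.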
# [3] = tested on: Enterococcus faecium; experiment: In vitro antibacterial activity against Vancomycin-susceptible Enterococcus faecium BM4147.1; outline: as §1
# [4] = tested on: Enterococcus faecalis; experiment: In vitro antibacterial activity against Vancomycin-resistant Enterococcus faecalis ATCC 51299
Compound,MIC [1] [mg/L],MIC [2] [mg/L],MIC [3] [mg/L],MIC [4] [mg/L]
CNC(=O)C[C@@H]1NC(=O)c2csc(n2)-c2ccc(-c3nc(C(=O)NCCN=C(N)N)cs3)nc2-c2csc(n2)-c2csc(n2)C(C(O)c2ccccc2)NC(=O)CNC(=O)c2nc(sc2COC)[C@H](C(C)C)NC(=O)c2nc1sc2C (some centres not stated),8,4,8,8
CNC(=O)C[C@@H]1NC(=O)c2csc(n2)-c2ccc(-c3nc(C(=O)NCCNCCO)cs3)nc2-c2csc(n2)-c2csc(n2)C(C(O)c2ccccc2)NC(=O)CNC(=O)c2nc(sc2COC)[C@H](C(C)C)NC(=O)c2nc1sc2C (some centres not stated),2,2,2,4
CNC(=O)C[C@@H]1NC(=O)c2csc(n2)-c2ccc(-c3nc(C(=O)N[C@@H](CCC(=O)O)C(=O)NCCCCCC(=O)O)cs3)nc2-c2csc(n2)-c2csc(n2)C(C(O)c2ccccc2)NC(=O)CNC(=O)c2nc(sc2COC)[C@H](C(C)C)NC(=O)c2nc1sc2C (some centres not stated),> 32,> 32,,
CNC(=O)C[C@@H]1NC(=O)c2csc(n2)-c2ccc(-c3nc(C(=O)NCC(O)CO)cs3)nc2-c2csc(n2)-c2csc(n2)C(C(O)c2ccccc2)NC(=O)CNC(=O)c2nc(sc2COC)[C@H](C(C)C)NC(=O)c2nc1sc2C (some centres not stated),0.06,0.125,0.015,0.015
CNC(=O)C[C@@H]1NC(=O)c2csc(n2)-c2ccc(-c3nc(C(=O)N[C@@H](CC(=O)O)C(=O)NCCCCCC(=O)O)cs3)nc2-c2csc(n2)-c2csc(n2)C(C(O)c2ccccc2)NC(=O)CNC(=O)c2nc(sc2COC)[C@H](C(C)C)NC(=O)c2nc1sc2C (some centres not stated),> 32,> 32,,
CNC(=O)C[C@@H]1NC(=O)c2csc(n2)-c2ccc(-c3nc(C(=O)N[C@@H](CC(=O)O)C(=O)N[C@@H](CC(=O)O)C(N)=O)cs3)nc2-c2csc(n2)-c2csc(n2)C(C(O)c2ccccc2)NC(=O)CNC(=O)c2nc(sc2COC)[C@H](C(C)C)NC(=O)c2nc1sc2C (some centres not stated),> 32,> 32,,
CNC(=O)C[C@@H]1NC(=O)c2csc(n2)-c2ccc(-c3nc(C(=O)N[C@@H](CCC(=O)O)C(=O)N4CCCC[C@H]4C(N)=O)cs3)nc2-c2csc(n2)-c2csc(n2)C(C(O)c2ccccc2)NC(=O)CNC(=O)c2nc(sc2COC)[C@H](C(C)C)NC(=O)c2nc1sc2C (some centres not stated),4,,,
CNC(=O)C[C@@H]1NC(=O)c2csc(n2)-c2ccc(-c3nc(C(=O)NCC[C@H](O)C(=O)O)cs3)nc2-c2csc(n2)-c2csc(n2)C(C(O)c2ccccc2)NC(=O)CNC(=O)c2nc(sc2COC)[C@H](C(C)C)NC(=O)c2nc1sc2C (some centres not stated),2,4,0.03,0.25
CNC(=O)C[C@@H]1NC(=O)c2csc(n2)-c2ccc(-c3nc(CNC(=O)NCC(O)CC(=O)O)cs3)nc2-c2csc(n2)-c2csc(n2)C(C(O)c2ccccc2)NC(=O)CNC(=O)c2nc(sc2COC)[C@H](C(C)C)NC(=O)c2nc1sc2C (some centres not stated),8,8,2,> 16
CNC(=O)C[C@@H]1NC(=O)c2csc(n2)-c2ccc(-c3nc(C(=O)NCCCC(=O)O)cs3)nc2-c2csc(n2)-c2csc(n2)C(C(O)c2ccccc2)NC(=O)CNC(=O)c2nc(sc2COC)[C@H](C(C)C)NC(=O)c2nc1sc2C (some centres not stated),0.125,0.25,0.015,0.03
CNC(=O)C[C@@H]1NC(=O)c2csc(n2)-c2ccc(-c3nc(C(=O)NCC(O)C(=O)O)cs3)nc2-c2csc(n2)-c2csc(n2)C(C(O)c2ccccc2)NC(=O)CNC(=O)c2nc(sc2COC)[C@H](C(C)C)NC(=O)c2nc1sc2C (some centres not stated),4,4,0.5,1
CNC(=O)C[C@@H]1NC(=O)c2csc(n2)-c2ccc(-c3nc(C(=O)NCCCN4CCOCC4)cs3)nc2-c2csc(n2)-c2csc(n2)C(C(O)c2ccccc2)NC(=O)CNC(=O)c2nc(sc2COC)[C@H](C(C)C)NC(=O)c2nc1sc2C (some centres not stated),0.06,0.125,0.06,0.06
CNC(=O)C[C@@H]1NC(=O)c2csc(n2)-c2ccc(-c3nc(C(=O)NCC[N+]4([O-])CCOCC4)cs3)nc2-c2csc(n2)-c2csc(n2)C(C(O)c2ccccc2)NC(=O)CNC(=O)c2nc(sc2COC)[C@H](C(C)C)NC(=O)c2nc1sc2C (some centres not stated),1,1,0.5,2
CNC(=O)C[C@@H]1NC(=O)c2csc(n2)-c2ccc(-c3nc(C(=O)NCCOCCO)cs3)nc2-c2csc(n2)-c2csc(n2)C(C(O)c2ccccc2)NC(=O)CNC(=O)c2nc(sc2COC)[C@H](C(C)C)NC(=O)c2nc1sc2C (some centres not stated),0.06,0.25,0.125,0.06
CNC(=O)C[C@@H]1NC(=O)c2csc(n2)-c2ccc(-c3nc(C(=O)NCCC[N+]4([O-])CCOCC4)cs3)nc2-c2csc(n2)-c2csc(n2)C(C(O)c2ccccc2)NC(=O)CNC(=O)c2nc(sc2COC)[C@H](C(C)C)NC(=O)c2nc1sc2C (some centres not stated),2,2,1,2
CNC(=O)C[C@@H]1NC(=O)c2csc(n2)-c2ccc(-c3nc(C(=O)NCCO)cs3)nc2-c2csc(n2)-c2csc(n2)C(C(O)c2ccccc2)NC(=O)CNC(=O)c2nc(sc2COC)[C@H](C(C)C)NC(=O)c2nc1sc2C (some centres not stated),0.125,0.06,0.03,0.03
CNC(=O)C[C@@H]1NC(=O)c2csc(n2)-c2ccc(-c3nc(C(=O)N4CC(C(N)=O)C4)cs3)nc2-c2csc(n2)-c2csc(n2)C(C(O)c2ccccc2)NC(=O)CNC(=O)c2nc(sc2COC)[C@H](C(C)C)NC(=O)c2nc1sc2C (some centres not stated),0.06,,,
CNC(=O)C[C@@H]1NC(=O)c2csc(n2)-c2ccc(-c3nc(C(=O)NCCCCCC(=O)O)cs3)nc2-c2csc(n2)-c2csc(n2)C(C(O)c2ccccc2)NC(=O)CNC(=O)c2nc(sc2COC)[C@H](C(C)C)NC(=O)c2nc1sc2C (some centres not stated),0.015,0.06,0.03,0.03
CNC(=O)C[C@@H]1NC(=O)c2csc(n2)-c2ccc(-c3nc(C(=O)N4CC(C(=O)N[C@H](CCC(=O)O)C(=O)O)C4)cs3)nc2-c2csc(n2)-c2csc(n2)C(C(O)c2ccccc2)NC(=O)CNC(=O)c2nc(sc2COC)[C@H](C(C)C)NC(=O)c2nc1sc2C (some centres not stated),> 32,> 32,,
CNC(=O)C[C@@H]1NC(=O)c2csc(n2)-c2ccc(-c3nc(C(=O)NCCCN)cs3)nc2-c2csc(n2)-c2csc(n2)C(C(O)c2ccccc2)NC(=O)CNC(=O)c2nc(sc2COC)[C@H](C(C)C)NC(=O)c2nc1sc2C (some centres not stated),1,1,2,2
CNC(=O)C[C@@H]1NC(=O)c2csc(n2)-c2ccc(-c3nc(C(=O)NCCC(=O)O)cs3)nc2-c2csc(n2)-c2csc(n2)C(C(O)c2ccccc2)NC(=O)CNC(=O)c2nc(sc2COC)[C@H](C(C)C)NC(=O)c2nc1sc2C (some centres not stated),0.5,0.5,0.06,0.06
CNC(=O)C[C@@H]1NC(=O)c2csc(n2)-c2ccc(-c3nc(C(=O)NCCCCN=C(N)N)cs3)nc2-c2csc(n2)-c2csc(n2)C(C(O)c2ccccc2)NC(=O)CNC(=O)c2nc(sc2COC)[C@H](C(C)C)NC(=O)c2nc1sc2C (some centres not stated),4,8,8,8
CNC(=O)C[C@@H]1NC(=O)c2csc(n2)-c2ccc(-c3nc(C(=O)NCCCCO)cs3)nc2-c2csc(n2)-c2csc(n2)C(C(O)c2ccccc2)NC(=O)CNC(=O)c2nc(sc2COC)[C@H](C(C)C)NC(=O)c2nc1sc2C (some centres not stated),0.125,0.125,0.06,0.125
CNC(=O)C[C@@H]1NC(=O)c2csc(n2)-c2ccc(-c3nc(C(=O)N[C@@H](CO)C(=O)N4CCC[C@H]4C(N)=O)cs3)nc2-c2csc(n2)-c2csc(n2)C(C(O)c2ccccc2)NC(=O)CNC(=O)c2nc(sc2COC)[C@H](C(C)C)NC(=O)c2nc1sc2C (some centres not stated),0.25,,,
CNC(=O)C[C@@H]1NC(=O)c2csc(n2)-c2ccc(-c3nc(C(=O)NCCN)cs3)nc2-c2csc(n2)-c2csc(n2)C(C(O)c2ccccc2)NC(=O)CNC(=O)c2nc(sc2COC)[C@H](C(C)C)NC(=O)c2nc1sc2C (some centres not stated),1,2,2,2
CNC(=O)C[C@@H]1NC(=O)c2csc(n2)-c2ccc(-c3nc(C(=O)NCCN4CCOCC4)cs3)nc2-c2csc(n2)-c2csc(n2)C(C(O)c2ccccc2)NC(=O)CNC(=O)c2nc(sc2COC)[C@H](C(C)C)NC(=O)c2nc1sc2C (some centres not stated),0.25,0.5,0.06,0.06

# Source: ChEMBL document CHEMBL1144979, “Combinatorial modification of natural products: synthesis and in vitro analysis of derivatives of thiazole peptide antibiotic GE2270 A: A-ring modifications” (Bioorg Med Chem Lett, 2003)
